Assay results published in ChEMBL document CHEMBL1165954, “Synthesis and in vitro antiprotozoal evaluation of substituted phenalenone analogues” (Bioorg Med Chem, 2010).
Converted amounts (≈) assume the structure as drawn.

Tests used:
[1] = test system: Leishmania amazonensis; assay: Antiprotozoal activity against promastigotes of Leishmania amazonensis MHOM/ BR/77/LTB0016 after 72 hrs by alamar blue assay; type: functional, organism-based; details: MHOM/ BR/77/LTB0016, 72 h
Summary of the method: (§1)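 Log-phase promastigotes at 10^6/well in phenol-red-free RPMI 1640. Serum was heat-inactivated FBS at 20% for L. donovani and 10% for L. amazonensis. Cells were exposed to compound serial dilutions with 10% Alamar Blue at 26 °C for 72 h and read at 570 nm with a 630 nm reference. IC50 was taken by linear regression with 95% confidence limits. Three experiments were run in duplicate and analysed by paired two-tailed t-test.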

[2] = test system: Leishmania donovani; assay: Antiprotozoal activity against promastigotes of Leishmania donovani MHOM/IN/90/GE1F8R after 72 hrs by alamar blue assay; type: functional, organism-based; summary of the method: as §1
[3] = Cytotoxicity against human MCF7 cells assessed as growth inhibition at 10 uM after 72 hrs by MTT assay; type: cell-based
Summary of the method: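 MCF-7 cells in DMEM with 10% FBS, plated at 10,000 cells/well. After 72 h, MTT was added at 0.5 mg/mL final for 3 h at 37 °C. Formazan was dissolved in SDS–HCl (20% SDS, 0.02 M HCl) and absorbance read at 570 nm.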

[4] = test system: Trypanosoma cruzi; assay: Antiprotozoal activity against epimastigotes of Trypanosoma cruzi Y by alamar blue assay; type: functional, organism-based
Summary of the method: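 Y-strain epimastigotes grown at 28 °C in LIT medium with 10% (v/v) heat-inactivated FBS. Growth inhibition was measured by the same Alamar Blue colorimetric method used for Leishmania promastigotes.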

Row | SMILES | IC50 [4] | IC50 [1] | IC50 [2] | inhibition at 72 h, 10 µM [3]
1 | O=C1C=Cc2cccc3ccc(-c4ccco4)c1c23 | > 100 µg/mL | 8.39 µg/mL (≈ 34.1 µM) | > 100 µg/mL | 14%
2 | COC1c2cccc3ccc(-c4ccccc4)c(c23)C(=O)C1O (configuration not stated) | > 100 µg/mL | > 100 µg/mL | > 100 µg/mL | 17%
3 | Oc1ccc2cccc3c2c1C(c1ccco1)C=C3 (configuration not stated) | > 100 µg/mL | > 100 µg/mL | > 100 µg/mL | –
4 | OC1(c2ccccn2)C=Cc2cccc3ccc(-c4ccccn4)c1c23 (configuration not stated) | > 100 µg/mL | > 100 µg/mL | > 100 µg/mL | 0%
5 | O=C1C=Cc2cccc3ccc(-c4ccccn4)c1c23 | > 100 µg/mL | 53.2 µg/mL (≈ 207 µM) | > 100 µg/mL | 0%
6 | O=C1C=Cc2cccc3ccc(-c4cccs4)c1c23 | > 100 µg/mL | 14.5 µg/mL (≈ 55.3 µM) | > 100 µg/mL | 4%
7 | O=C1C(O)=Cc2cccc3ccc(-c4ccc(O)cc4)c1c23 | > 100 µg/mL | > 100 µg/mL | > 100 µg/mL | 23%
8 | Cc1cccc(C)c1-c1ccc2cccc3c2c1C(=O)C=C3 | 49.8 µg/mL (≈ 175 µM) | 42.8 µg/mL (≈ 151 µM) | 27.8 µg/mL (≈ 97.8 µM) | 1%
9 | O=C1C(O)=Cc2cccc3ccc(-c4ccccc4)c1c23 | > 100 µg/mL | > 100 µg/mL | > 100 µg/mL | 22%
10 | N#Cc1ccc2cccc3c2c1C(=O)C=C3 | > 100 µg/mL | 3.73 µg/mL (≈ 18.2 µM) | 1.02 µg/mL (≈ 4.97 µM) | 44%
11 | O=C1C=Cc2cccc3ccc(-c4ccccc4)c1c23 | > 100 µg/mL | > 100 µg/mL | > 100 µg/mL | 5%

Now from value to molecule, other results behind:

Row | IC50 [4] | SMILES | IC50 [1] | IC50 [2] | inhibition at 72 h, 10 µM [3]
12 | 48.3 µg/mL (≈ 169 µM) | COC1=Cc2cccc3ccc(-c4ccccc4)c(c23)C1=O | 9.04 µg/mL (≈ 31.6 µM) | 29.9 µg/mL (≈ 104 µM) | 14%
13 | > 100 µg/mL | COc1ccc(-c2ccc3cccc4c3c2C(=O)C(O)C4O)cc1 (configuration not stated) | > 100 µg/mL | > 100 µg/mL | –
14 | 11.4 µg/mL (≈ 39.8 µM) | COc1ccc(-c2ccc3cccc4c3c2C=CC4=O)cc1 | 4.43 µg/mL (≈ 15.5 µM) | > 100 µg/mL | 17%
15 | > 100 µg/mL | COC1=Cc2cccc3ccc(-c4ccc(OC)cc4)c(c23)C1=O | > 100 µg/mL | > 100 µg/mL | 15%
16 | > 100 µg/mL | O=C1C(O)=Cc2c(-c3ccccc3)ccc3cccc1c23 | > 100 µg/mL | > 100 µg/mL | 19%
17 | 2.62 µg/mL (≈ 14.5 µM) | O=C1C=Cc2cccc3cccc1c23 [PERINAPHTHENONE] | 27.3 µg/mL (≈ 151 µM) | 65.1 µg/mL (≈ 361 µM) | 0%
18 | > 100 µg/mL | COc1ccc(C2=CC(=O)c3cccc4cccc2c34)cc1 | > 100 µg/mL | > 100 µg/mL | 2%
19 | > 100 µg/mL | O=C1C(O)=Cc2c(-c3ccc(O)cc3)ccc3cccc1c23 | > 100 µg/mL | > 100 µg/mL | 12%
20 | > 100 µg/mL | COc1ccc(-c2ccc3cccc4c3c2C(=O)C=C4)cc1 | 0.83 µg/mL (≈ 2.9 µM) | > 100 µg/mL | 13%
21 | > 100 µg/mL | COc1ccc(-c2ccc3cccc4c3c2C(=O)C(O)=C4)cc1 | > 100 µg/mL | > 100 µg/mL | 19%
